# In ChEMBL document CHEMBL1137792, “The immobilization of gossypol derivative on N-polyvinylpyrrolidone increases its water solubility and modifies membrane-active properties” (J Med Chem, 2009):
# Assays:
# [1] = Drug binding to Wistar rat liver mitochondrial membrane assessed as [14C] labeled megosin after 5 mins; type: ADME, tissue-based; details: in vitro
# In short: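 Mitochondria (10 mg protein/mL) incubated with 14C-labeled compound (10 nmol/mg protein, 9.45 mCi/mmol) plus 50-fold unlabeled (500 nmol/mg) at 22 °C with stirring; vacuum filtration through nitrocellulose, two water rinses, filters dried 24 h and counted by liquid scintillation; bound label expressed as cpm and % of total radioactivity. Mean ± SEM, n=12.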
# [2] = Effect on nonenergized Wistar rat liver mitochondrial membrane permeability assessed as increase in permeability to Mg2+ ion at 20 uM; type: ADME, mitochondria, Mitochondria
# In short: (§1)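 Passive swelling of nonenergized rat liver mitochondria (1.0 mg/mL protein) in iso-osmotic nitrate media, Tris-HNO3 pH 7.4, rotenone 0.33 μg/mL, 25 °C, stirred: KNO3 120 mM; Mg2+ and Ba2+ 80 mM; Ca2+ 40 mM with 120 mM sucrose. Absorbance decrease at 520 nm followed; swelling rates normalised to the K+ rate set as 1. Five recordings.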
# [3] = Effect on nonenergized Wistar rat liver mitochondrial membrane permeability assessed as increase in permeability to Ca2+ ion at 20 uM; type: ADME, mitochondria, Mitochondria; in short: as §1
# [4] = Toxicity in human erythrocytes assessed as reduction of membrane fluidity at 0.4 uM by fluorescent anisotropy relative to untreated control; type: cell-based; details: erythrocyte
# In short: (§2)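 Human erythrocyte ghosts (hypotonic Tris-HCl/EDTA lysis) diluted in PBS pH 7.4, 2 min at 37 °C with compound (0.05-0.75 μM final), then DPH 1 μM final, 15 min dark at room temperature; steady-state anisotropy, excitation 348/emission 426 nm; ratio to no-compound control (Ai/A0). Mean ± SEM, n=8.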
# [5] = Decrease in Wistar rat liver mitochondrial membrane fluidity assessed as rotational correlation times of spin probe at 0.15 uM by ESR; type: ADME, mitochondria, Mitochondria
# In short: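 ESR of rat liver mitochondria (1 mg/mL protein) in 145 mM KCl, 10 mM Tris-HCl pH 7.4 with nitroxide spin probe added in ethanol to 10^-6 M final; 2 min incubation with compound (range 0.025-0.3 μM) before spectra; rotational correlation time τc derived. Mean ± SEM, n=9, three independent experiments.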
# [6] = Effect on nonenergized Wistar rat liver mitochondrial membrane permeability assessed as increase in permeability to Ba2+ ion at 20 uM; type: ADME, mitochondria, Mitochondria; in short: as §1
# [7] = Toxicity in human erythrocytes assessed as reduction of membrane fluidity by fluorescent anisotropy; type: cell-based; details: erythrocyte; in short: as §2
# [8] = Effect on nonenergized Wistar rat liver mitochondrial membrane permeability assessed as increase in permeability to potassium ion at 20 uM; type: ADME, mitochondria, Mitochondria; in short: as §1
# [9] = Toxicity in Wistar rat erythrocytes assessed as induction of hemolysis at 50 uM; type: cell-based, Erythrocyte; details: read-out: Activity
# In short: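 Freshly isolated, washed rat erythrocytes as 2% suspension in 140 mM NaCl, 10 mM Tris-citrate, 1 mM EDTA, pH 7.5, incubated 30 min at 37 °C with compound (20-100 μM range); spun at 1000g, supernatant OD540 read against water-lysed cells as 100%. Mean ± SEM, n=9.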
structure (smiles),measurement,setting,value
Cc1cc2c(c(O)c1-c1c(C)cc3c(c1O)/C(=C/NCCS(=O)(=O)[O-])C(=O)C(O)=C3C(C)C)/C(=C/NCCS(=O)(=O)[O-])C(=O)C(O)=C2C(C)C.[Na+].[Na+] [MEGOSIN],Drug uptake,[1],88.2%
same,Activity,[2],Active
same,Activity,[3],Active
same,fold change (FC),[4],1.83
same,Activity,[5],32.1 ×10⁻¹⁰ s
same,Activity,[6],Active
same,Activity,[7],Dose-dependent effect
same,Activity,[8],Active
same,hemolysis at 50 µM,[9],68%
